In ChEMBL document CHEMBL3112537, “A novel series of 6-substituted 3-(pyrrolidin-1-ylmethyl)chromen-2-ones as selective monoamine oxidase (MAO) A inhibitors” (Eur J Med Chem, 2014):

What was measured:
Rattus norvegicus [1] = test: In vivo inhibition of MAO-A in Sprague-Dawley rat assessed as 3,4-dihydroxyphenylacetic acid level in brain striatum at 86 umol/kg, sc after 1 hr by HPLC/EC analysis relative to control; format: functional; set-up: scale not given: the % may be the effect or the level left
Outline: (§1)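 Freely moving rats dosed subcutaneously and sacrificed 1 h later. Striatal DOPAC, 3-MT and 5-HIAA were measured post mortem and expressed as % of saline control (n = 4). Significance was by Student's t-test, P < 0.05.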

[2] = molecular target: T1, Amine oxidase [flavin-containing] B (Homo sapiens, UniProt P27338); test: Inhibition of human recombinant MAO-B assessed as kynuramine oxidation to 4-hydroxyquinoline after 40 mins by LC-MS/MS analysis
T1 sequence (P27338 whole entry): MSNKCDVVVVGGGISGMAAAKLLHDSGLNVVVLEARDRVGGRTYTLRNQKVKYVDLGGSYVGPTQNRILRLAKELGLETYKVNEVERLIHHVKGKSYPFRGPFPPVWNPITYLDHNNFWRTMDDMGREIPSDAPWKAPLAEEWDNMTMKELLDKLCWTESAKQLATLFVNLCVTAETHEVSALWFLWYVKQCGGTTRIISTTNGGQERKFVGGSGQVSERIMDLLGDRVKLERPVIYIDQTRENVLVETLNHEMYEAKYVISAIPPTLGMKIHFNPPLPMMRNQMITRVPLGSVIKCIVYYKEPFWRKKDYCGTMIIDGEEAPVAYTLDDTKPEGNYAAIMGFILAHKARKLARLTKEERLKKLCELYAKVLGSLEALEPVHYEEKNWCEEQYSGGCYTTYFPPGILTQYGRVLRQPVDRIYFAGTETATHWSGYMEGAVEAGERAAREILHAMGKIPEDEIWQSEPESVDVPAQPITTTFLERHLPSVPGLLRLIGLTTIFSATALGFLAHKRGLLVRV
Outline: (§2)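 Human MAO A and MAO B inhibition using kynuramine as a mixed substrate for both isoforms. IC50 is given as the mean ± SE of duplicate determinations.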

[3] = molecular target: T2, Amine oxidase [flavin-containing] A (Homo sapiens, UniProt P21397); test: Inhibition of human recombinant MAO-A assessed as kynuramine oxidation to 4-hydroxyquinoline after 40 mins by LC-MS/MS analysis; outline: as §2
T2 sequence (P21397 whole entry): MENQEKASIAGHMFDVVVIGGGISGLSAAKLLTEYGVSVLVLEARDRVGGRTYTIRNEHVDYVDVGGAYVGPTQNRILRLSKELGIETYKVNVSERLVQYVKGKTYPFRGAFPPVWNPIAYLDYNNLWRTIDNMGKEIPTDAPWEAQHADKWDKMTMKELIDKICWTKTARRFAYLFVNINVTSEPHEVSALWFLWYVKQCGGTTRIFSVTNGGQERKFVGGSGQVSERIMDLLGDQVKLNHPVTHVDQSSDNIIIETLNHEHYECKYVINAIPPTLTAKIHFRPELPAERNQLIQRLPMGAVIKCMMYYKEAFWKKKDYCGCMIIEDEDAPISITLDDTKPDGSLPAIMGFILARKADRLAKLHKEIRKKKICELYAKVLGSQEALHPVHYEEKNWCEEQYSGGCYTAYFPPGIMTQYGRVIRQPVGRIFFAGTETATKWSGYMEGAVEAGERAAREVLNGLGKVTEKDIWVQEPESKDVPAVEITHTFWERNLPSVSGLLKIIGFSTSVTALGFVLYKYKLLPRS

D(2) dopamine receptor = D(2) dopamine receptor (Homo sapiens, UniProt P14416); test: Antagonist activity at dopamine D2 receptor (unknown origin) expressed in HEK cells co-expressing Gqi5 assessed as inhibition of dopamine-induced effect by FLIPR assay; format: cell-based, HEK293
D(2) dopamine receptor, sequence (P14416 whole entry): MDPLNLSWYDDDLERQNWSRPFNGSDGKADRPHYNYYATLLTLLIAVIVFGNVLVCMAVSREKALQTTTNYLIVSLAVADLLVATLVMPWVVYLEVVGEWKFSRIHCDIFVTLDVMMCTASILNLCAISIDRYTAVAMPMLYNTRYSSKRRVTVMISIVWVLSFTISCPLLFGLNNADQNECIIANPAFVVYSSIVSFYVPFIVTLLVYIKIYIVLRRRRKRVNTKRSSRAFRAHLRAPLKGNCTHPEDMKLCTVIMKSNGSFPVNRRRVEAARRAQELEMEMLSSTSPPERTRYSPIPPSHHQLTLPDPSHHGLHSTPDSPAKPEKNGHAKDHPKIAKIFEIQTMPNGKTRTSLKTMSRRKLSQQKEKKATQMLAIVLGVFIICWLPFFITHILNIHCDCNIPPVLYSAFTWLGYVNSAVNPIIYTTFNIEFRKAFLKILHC

[4] = Metabolic stability in rat liver microsomes assessed as compound remaining at 5 uM after 60 mins by LC-MS/MS analysis; format: ADME; settings: read-out: Stability
Outline: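 Incubation with rat liver microsomes, read as % of compound remaining after 60 min.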

Rattus norvegicus [5] = test: In vivo inhibition of MAO-A in Sprague-Dawley rat assessed as 3-methoxytyramine level in brain striatum at 86 umol/kg, sc after 1 hr by HPLC/EC analysis relative to control; format: functional; set-up: scale not given: the % may be the effect or the level left; outline: as §1
Rattus norvegicus [6] = test: In vivo inhibition of MAO-A in Sprague-Dawley rat assessed as 5-hydroxyindoleacetic acid in brain striatum at 86 umol/kg, sc after 1 hr by HPLC/EC analysis relative to control; format: functional; set-up: scale not given: the % may be the effect or the level left; outline: as §1
[7] = molecular target: T1, Amine oxidase [flavin-containing] B; test: Inhibition of MAO-B (unknown origin)
[8] = molecular target: T2, Amine oxidase [flavin-containing] A; test: Inhibition of MAO-A (unknown origin)

IC50 [2] [µM] | IC50 [3] [µM] | IC50 (D(2) dopamine receptor) [µM] | remaining at 1 h, 5 µM [4] [%] | IC50 [7] [nM] | IC50 [8] [nM] | SMILES | Activity (Rattus norvegicus [1]) [%] | Activity (Rattus norvegicus [5]) [%] | Activity (Rattus norvegicus [6]) [%]
> 100 | 3.77 | 16.3 | 80 |  |  | Nc1ccc2oc(=O)c(CN3CCCC3)cc2c1 | 45 | 170 | 72
 |  |  |  | 19.5 | 67.6 | O=C(O)c1cc2cc([N+](=O)[O-])ccc2oc1=O |  |  | 
